One test relates to HEK293. The test is described as follows: Antiproliferative activity against human HEK293 cells after 2 days by MTT assay. Type of test: cell-based. The conditions noted are these: HEK293, 48 h. The method in brief:
(§1)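 Cells (5×10^3 per well) in DMEM with 10% FBS, glucose, glutamine and antibiotics were exposed to serial dilutions (stocks in DMSO) for 2 days at 37 °C, 5% CO2. MTT was added for 3 h, formazan was dissolved in DMSO and absorbance read at 490 nm. Viability was taken as % of untreated cells. IC50 was read graphically from three independent experiments.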
A general note: Tetrazolium assays rely on reduction of a dye to a coloured formazan, in cell work by metabolically active cells.

The subject of test [1] is HT-29. The test is described as follows: Antiproliferative activity against human HT-29 cells after 2 days by MTT assay. It is filed as functional, cell-based. The settings on record: HT-29, 48 h. A digest of the protocol:
as §1

Another test concerns HeLa. In words: Antiproliferative activity against human HeLa cells after 2 days by MTT assay. Type of test: functional, cell-based. The conditions noted are these: 48 h. The method in brief: as §1
Test [2] has as its system HT-29. In words: Effect on c-MYC protein expression in human HT-29 cells assessed as c-MYC level at 20 nM after 48 hrs by ELISA. It is filed as functional. The method in brief: (§2)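 HT-29 cells (1.5×10^5 per well, 24 h pre-culture) were treated 48 h and washed in PBS. They were lysed in Tris pH 7.4 buffer with detergents, phosphatase inhibitors, PMSF and protease inhibitors. Lysates were adjusted to 200 µg/mL protein (Bradford) and total c-Myc or VEGFR-2 was measured by sandwich ELISA kit. Values are % of DMSO control, ≥3 measurements.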
Background: An ELISA detects its analyte on a solid surface through an enzyme-linked reagent.

For test [3], the system named is HT-29. The test is described as follows: Induction of apoptosis in human HT-29 cells assessed as apoptotic cells at 20 nM after 48 hrs by Annexin V-FITC staining-based flow cytometric analysis (reference value: 13 +/- 3%). It is filed as functional.
Test [4] deals with HT-29. The test is described as follows: Induction of apoptosis in human HT-29 cells assessed as necrotic cells at 20 nM after 48 hrs by Annexin V-FITC staining-based flow cytometric analysis (reference value: 2 +/- 6%). It is filed as functional. Background: Flow cytometry measures light scatter and fluorescence of single cells or particles in a stream.
For test [5], the system named is HT-29. In words: Induction of apoptosis in human HT-29 cells assessed as viable cells at 20 nM after 48 hrs by Annexin V-FITC staining-based flow cytometric analysis (reference value: 82 +/- 1%). The conditions noted are these: HT-29, 48 h, read-out: Activity. Type of test: functional.
The test system of test [6] is HT-29. In words: Effect on VEGF protein expression in human HT-29 cells assessed as secreted VEGF level in culture media at 20 nM after 48 hrs by ELISA.
The subject of the next test is MCF7. In words: Antiproliferative activity against human MCF7 cells after 2 days by MTT assay. It is filed as functional, cell-based. The settings on record: MCF7, 48 h. The method in brief:
as §1

Test [7] concerns HT-29. The test is described as follows: Effect on VEGFR2 protein expression in human HT-29 cells assessed as VEGFR2 level at 20 nM after 48 hrs by ELISA. It is filed as functional. A digest of the protocol: as §2
In test [8] the test system is HT-29. The test is described as follows: Effect on VEGF gene expression in human HT-29 cells assessed as VEGF level at 20 nM after 48 hrs by RT-qPCR analysis. Type of test: functional. The method in brief:
(§3)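 HT-29 cells at 70–80% confluence were seeded at 1.5×10^5 per well and left 24 h, then treated 48 h, with DMSO as control. Total RNA was extracted and VEGF-A, c-Myc and hTERT were quantified by TaqMan qPCR, normalized to β-actin and to living cell number. Results are % expression versus control, at least three measurements.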

The test system of test [9] is HT-29. In words: Effect on c-MYC gene expression in human HT-29 cells assessed as c-MYC level at 20 nM after 48 hrs by RT-qPCR analysis. Type of test: functional. The method in brief: as §3
The test system of test [10] is HT-29. The test is described as follows: Effect on hTERT gene expression in human HT-29 cells assessed as hTERT level at 20 nM after 48 hrs by RT-qPCR analysis. It is filed as functional. A digest of the protocol:
as §3

Test [11] has as its system HT-29. The test is described as follows: Effect on c-MYC protein expression in human HT-29 cells assessed as c-MYC level at 25 nM after 48 hrs by ELISA. It is filed as functional. The method in brief: as §2
Test [12] has as its system HT-29. In words: Induction of apoptosis in human HT-29 cells assessed as apoptotic cells at 40 nM after 48 hrs by Annexin V-FITC staining-based flow cytometric analysis (reference value: 13 +/- 3%). It is filed as functional.
For test [13], the system named is HT-29. In words: Effect on VEGFR2 protein expression in human HT-29 cells assessed as VEGFR2 level at 25 nM after 48 hrs by ELISA. Type of test: functional. A digest of the protocol: as §2
For test [14], the system named is HT-29. The test is described as follows: Induction of apoptosis in human HT-29 cells assessed as viable cells at 40 nM after 48 hrs by Annexin V-FITC staining-based flow cytometric analysis (reference value: 82 +/- 1%). Type of test: functional. The settings on record: HT-29, 48 h, read-out: Activity.
Test [15] relates to HT-29. In words: Induction of apoptosis in human HT-29 cells assessed as necrotic cells at 40 nM after 48 hrs by Annexin V-FITC staining-based flow cytometric analysis (reference value: 2 +/- 6%). It is filed as functional.
The subject of test [16] is HT-29. In words: Effect on VEGF gene expression in human HT-29 cells assessed as VEGF level at 25 nM after 48 hrs by RT-qPCR analysis. Type of test: functional. A digest of the protocol:
as §3

Test [17] concerns HT-29. In words: Effect on VEGF protein expression in human HT-29 cells assessed as secreted VEGF level in culture media at 25 nM after 48 hrs by ELISA.
Test [18] relates to HT-29. In words: Effect on hTERT gene expression in human HT-29 cells assessed as hTERT level at 25 nM after 48 hrs by RT-qPCR analysis. It is filed as functional. The method in brief:
as §3

The test system of test [19] is HT-29. In words: Effect on c-MYC gene expression in human HT-29 cells assessed as c-MYC level at 25 nM after 48 hrs by RT-qPCR analysis. It is filed as functional. The method in brief: as §3
Test [20] concerns HT-29. In words: Induction of apoptosis in human HT-29 cells assessed as viable cells at 25000 nM after 48 hrs by Annexin V-FITC staining-based flow cytometric analysis (reference value: 82 +/- 1%). It is filed as functional. The conditions noted are these: HT-29, 48 h, read-out: Activity.
The subject of test [21] is HT-29. In words: Effect on c-MYC gene expression in human HT-29 cells assessed as c-MYC level at 25 uM after 48 hrs by RT-qPCR analysis. Type of test: functional. The method in brief: as §3
The subject of test [22] is HT-29. The test is described as follows: Effect on VEGFR2 protein expression in human HT-29 cells assessed as VEGFR2 level at 25 uM after 48 hrs by ELISA. Type of test: functional. The method in brief:
as §2

The subject of test [23] is HT-29. In words: Effect on hTERT gene expression in human HT-29 cells assessed as hTERT level at 25 uM after 48 hrs by RT-qPCR analysis. Type of test: functional. The method in brief: as §3
Test [24] concerns HT-29. The test is described as follows: Induction of apoptosis in human HT-29 cells assessed as necrotic cells at 25000 nM after 48 hrs by Annexin V-FITC staining-based flow cytometric analysis (reference value: 2 +/- 6%). Type of test: functional.
The subject of test [25] is HT-29. The test is described as follows: Effect on VEGF gene expression in human HT-29 cells assessed as VEGF level at 25 uM after 48 hrs by RT-qPCR analysis. Type of test: functional. The method in brief:
as §3

The test system of test [26] is HT-29. The test is described as follows: Induction of apoptosis in human HT-29 cells assessed as apoptotic cells at 25000 nM after 48 hrs by Annexin V-FITC staining-based flow cytometric analysis (reference value: 13 +/- 3%). Type of test: functional.
The test system of test [27] is HT-29. In words: Effect on c-MYC protein expression in human HT-29 cells assessed as c-MYC level at 25 uM after 48 hrs by ELISA. It is filed as functional. A digest of the protocol:
as §2

Test [28] has as its system HT-29. In words: Effect on VEGF protein expression in human HT-29 cells assessed as secreted VEGF level in culture media at 25 uM after 48 hrs by ELISA.

One may read the IC50 as the concentration that inhibits the measured activity by half. A high value points to lower potency.

Take `COc1cc2c(c(OC)c1OC)-c1ccc(OC)c(=O)cc1[C@@H](NC(=O)Nc1ccccc1C(F)(F)F)CC2`: the IC50 in the test with HEK293 amounted to 19 nM; with HT-29 [1] it was 15 nM; in the test with HeLa, 18 nM; with MCF7, 25 nM. The Activity in the test on HT-29 [2] stood at 99%; with HT-29 [3], 4%; with HT-29 [4], 1%; in the test on HT-29 [6], 82%; with HT-29 [7] it was 100%; in the test on HT-29 [8] it was 101%. For the same compound, the Activity in the test with HT-29 [9] and with HT-29 [10] was 107% in each case. The viability at 0.02 µM in the test on HT-29 [5] worked out at 96%.
With `COc1cc2c(c(OC)c1OC)-c1ccc(OC)c(=O)cc1[C@@H](NC(C)=O)CC2` [COLCHICINE], the Activity in the test on HT-29 [11] is 63%; with HT-29 [12], 73%; in the test on HT-29 [13], 94%; in the test with HT-29 [15] it was 1%; with HT-29 [16], 55%; in the test on HT-29 [17], 40%. Besides, the Activity in the test with HT-29 [18] came to 87%; with HT-29 [19], 37%. Besides, the IC50 worked out at 13 nM in the test on HEK293, 13 nM in the test on HT-29 [1], 14 nM in the test on HeLa and 20 nM with MCF7. In the test on HT-29 [14], the viability at 0.04 µM was 26%.
With `CCN(CC)CCNC(=O)c1c(C)[nH]c(/C=C2\C(=O)Nc3ccc(F)cc32)c1C` [SUNITINIB], the viability at 25 µM in the test with HT-29 [20] was 75%. Further, the Activity in the test on HT-29 [21] is on record as 47%; in the test on HT-29 [22], 90%; in the test with HT-29 [23], 68%; with HT-29 [24] it was 3%; in the test on HT-29 [25], 46%; in the test with HT-29 [26], 22%. Further, the Activity with HT-29 [27] turned out to be 100%; with HT-29 [28], 45%.

Values taken from ChEMBL document CHEMBL4229380, “Arylureas derived from colchicine: Enhancement of colchicine oncogene downregulation activity” (Eur J Med Chem, 2018).
